The results in this text go back to publication PMC9302689 (British Journal of Clinical Pharmacology, 2022).

The target of series [1] is μ receptor (Homo sapiens, UniProt P35372). Nature of the series: In vitro binding affinity, μ receptor.
The test system of series [2] is neuronal abnormalities. Nature of the series: Preclinical test for neuronal abnormalities. The class given is in vivo. Particulars: up to a HED of 3360 mg.
Series [3] concerns the target hERG channel (Homo sapiens, UniProt Q12809). Nature of the series: In vitro hERG channel testing. The format is biochemical. In general terms: hERG is a cardiac potassium channel; its block is linked to QT prolongation.
Series [4] in a line: Preclinical pharmacokinetic studies. The format is in vivo. Conditions: dogs and rats, oral administration.
The subject of series [5] is healthy male subjects. Nature of the series: ECG, QTcF interval. The format is in vivo, human. A digest of the protocol: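 Randomized, double-blind, placebo-controlled single ascending dose study in healthy men, dosed 3–200 mg after an overnight fast. 12-lead ECGs were recorded in triplicate, 1 min apart, after 5 min rest in the semi-recumbent position, at scheduled times. QTc and other intervals were derived automatically from the digital ECGs by the Marquette 12SL algorithm.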

Series [6] concerns healthy male subjects. Nature of the series: NeuroCart saccadic eye movement. The class given is in vivo, human. Conditions: 12-hour post-dose period. In outline: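 Fasted healthy men were tested twice pre-dose and at 0.5–10 h post-dose with the head fixed 58 cm from the screen. Subjects followed a dot jumping about 15 degrees to either side. Fifteen saccades were recorded at random 3–6 s intervals. Peak velocity (deg/s) was averaged over artefact-free saccades. Change from baseline over 12 h was analysed by MMRM against pooled placebo.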

Sequence of μ receptor (P35372 whole entry): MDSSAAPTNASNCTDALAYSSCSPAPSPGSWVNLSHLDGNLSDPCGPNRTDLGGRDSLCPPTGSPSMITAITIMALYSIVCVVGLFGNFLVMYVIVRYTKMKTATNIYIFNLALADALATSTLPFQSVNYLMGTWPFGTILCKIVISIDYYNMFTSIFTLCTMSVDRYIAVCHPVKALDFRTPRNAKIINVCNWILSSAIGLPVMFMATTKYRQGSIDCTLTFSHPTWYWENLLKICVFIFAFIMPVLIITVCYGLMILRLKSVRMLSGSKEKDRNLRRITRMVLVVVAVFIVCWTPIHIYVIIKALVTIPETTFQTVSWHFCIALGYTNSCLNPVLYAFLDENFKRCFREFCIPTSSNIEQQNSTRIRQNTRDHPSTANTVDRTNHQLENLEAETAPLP
Sequence of hERG channel (Q12809 whole entry): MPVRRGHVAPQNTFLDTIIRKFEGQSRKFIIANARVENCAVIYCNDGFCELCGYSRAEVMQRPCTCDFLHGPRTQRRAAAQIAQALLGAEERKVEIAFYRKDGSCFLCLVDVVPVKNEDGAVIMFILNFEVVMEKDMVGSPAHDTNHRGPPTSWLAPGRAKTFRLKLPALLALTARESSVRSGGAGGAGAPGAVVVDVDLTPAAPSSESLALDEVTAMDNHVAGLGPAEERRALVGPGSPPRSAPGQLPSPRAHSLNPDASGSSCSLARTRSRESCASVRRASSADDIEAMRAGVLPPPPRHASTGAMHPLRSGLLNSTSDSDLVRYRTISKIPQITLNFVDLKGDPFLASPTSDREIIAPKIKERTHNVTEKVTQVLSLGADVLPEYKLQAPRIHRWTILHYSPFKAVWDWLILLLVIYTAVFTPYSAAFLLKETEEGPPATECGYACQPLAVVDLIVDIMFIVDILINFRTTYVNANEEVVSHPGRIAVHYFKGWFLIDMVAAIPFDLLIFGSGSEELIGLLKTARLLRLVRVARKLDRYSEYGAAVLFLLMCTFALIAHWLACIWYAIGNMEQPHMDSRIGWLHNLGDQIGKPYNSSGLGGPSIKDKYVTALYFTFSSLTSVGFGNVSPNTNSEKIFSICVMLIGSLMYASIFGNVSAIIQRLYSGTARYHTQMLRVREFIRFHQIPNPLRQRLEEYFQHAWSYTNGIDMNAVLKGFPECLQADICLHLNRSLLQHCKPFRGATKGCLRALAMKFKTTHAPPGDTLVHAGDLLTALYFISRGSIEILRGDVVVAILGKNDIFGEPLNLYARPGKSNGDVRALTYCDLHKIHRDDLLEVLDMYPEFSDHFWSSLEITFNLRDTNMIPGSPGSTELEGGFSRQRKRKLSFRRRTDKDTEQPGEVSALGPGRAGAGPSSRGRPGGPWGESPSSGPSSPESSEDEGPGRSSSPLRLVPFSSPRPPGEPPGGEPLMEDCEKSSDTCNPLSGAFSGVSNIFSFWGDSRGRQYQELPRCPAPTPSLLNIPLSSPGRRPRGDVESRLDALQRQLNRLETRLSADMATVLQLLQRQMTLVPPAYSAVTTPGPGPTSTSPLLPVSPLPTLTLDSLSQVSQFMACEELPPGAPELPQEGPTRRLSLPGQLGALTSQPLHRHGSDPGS

Usually Ki stands for a measure of affinity in units of concentration, obtained from inhibition or displacement. For orientation: IC50 means the concentration needed to halve the response being measured. As to `CN1CCC23CCCCC2C1Cc1ccc(C(N)=O)cc13` (stereo not drawn) [ALKS 7119, (9α, 13α)‐17‐methylmorphinan‐3‐carboxamide], the “Affinity for μ receptor lower than for SERT” value in series [1] is 17 fold. Besides, in series [1] (read-out: Ki, μ receptor, preclinical in vitro panel), the Ki came out at 0.6 µM. The “Potential to induce neuronal abnormalities” value in series [2] was “no potential to induce neuronal abnormalities”. In addition, in series [3], the “hERG IC50” value was 54.3488 µg/mL. For the same compound, the half-inhibitory concentration (IC50) in series [3] (read-out: hERG IC50) came to 191 µM. Further, the “median time to maximum plasma concentration (tmax)” value in series [4] was 30 min. For the same compound, the “Subjects with QTcF increases from baseline of 30–60 ms” value in series [5] (all ALKS 7119 groups, only at 50 mg or higher, none in placebo) turned out to be 8.8%. Besides, in series [5] (doses of ≥50 mg), the “QTcF interval increases compared to baseline” value was 30 to 60 ms. Besides, in series [5] (subject treated with 200 mg), the “Highest individual QTcF value” worked out at 475 ms. Besides, the “Increase of QTcF compared to baseline at highest individual value” in series [5] (subject treated with 200 mg) is given as 33 ms. The “Saccadic peak velocity, LSM CFB” value in series [6] (3 mg single oral dose) is given as −16.15 deg/s; in series [6] (10 mg single oral dose), 1.46 deg/s; in series [6] (25 mg single oral dose), 6.12 deg/s; in series [6] (50 mg single oral dose) it was 2.91 deg/s; in series [6] (75 mg single oral dose), −5.63 deg/s; in series [6] (100 mg single oral dose) it was 13.25 deg/s. Further, the “Saccadic peak velocity, LSM CFB” value is recorded as 5.98 deg/s in series [6] (125 mg single oral dose), 18.15 deg/s in series [6] (150 mg single oral dose), 5.26 deg/s in series [6] (175 mg single oral dose) and −0.64 deg/s in series [6] (200 mg single oral dose).
